Experimental findings from ChEMBL document CHEMBL1135471, “Sugar-modified conjugated diene analogues of adenosine and uridine: synthesis, interaction with S-adenosyl-L-homocysteine hydrolase, and antiviral and cytostatic effects” (J Med Chem, 2002) are described below.

For one assay, the system named is Human betaherpesvirus 5. Nature of the assay: 50 % effective concentration against cytomegalo virus (CMV). It is filed as functional, organism-based. An outline of the steps: (§1)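 Human embryonic lung (HEL) cells were used against CMV strains AD-169 and Davis and VZV strains YS, OKA, 07/1 and YS/R. EC50 values are for the antiviral effect. The minimum cytotoxic concentration and CC50 for HEL cells were measured alongside.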

Assay [1] can be described thus: Minimum cytotoxic concentration against Coxsackie B4 virus in HeLa cell cultures, was determined. It is filed as functional, Coxsackievirus B4.
Another assay concerns E6SM. In words: Minimum concentration required to cause a microscopically detectable alteration of normal cell morphology in human embryonic skin muscle (E6SM) cell cultures. Conditions: for minimal effective concentration: read-out: MEC. Format: functional. The method in brief:
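E6SM cell cultures were examined by microscopy. The value is the minimum concentration giving a detectable alteration of normal cell morphology.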

The test system of assay [2] is Human immunodeficiency virus 1. In words: Cytostatic concentration against […] virus strains IIIB and ROD, in T-lymphocytic MT-4 cells. It is filed as functional. Conditions: Human immunodeficiency virus 1, MT4. The method in brief:
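T-lymphocytic MT-4 cells were tested alongside HIV-1 IIIB and HIV-2 ROD antiviral assays. The CC50 is the 50% cytostatic concentration for the MT-4 cells.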

For the next assay, the system named is Human alphaherpesvirus 1. Nature of the assay: Activity against herpes simplex virus 1 (HSV-1) strain KOS, was determined; No activity. Format: functional, organism-based.
The subject of assay [3] is Human alphaherpesvirus 2. In words: Activity against herpes simplex virus 2 (HSV-2) strain G, was determined; No activity. Format: functional, organism-based.
For assay [4], the target named is T1, Adenosylhomocysteinase (Homo sapiens, UniProt P23526). Nature of the assay: Inhibitory constant for S-adenosyl-homocysteine hydrolase, was determined using Kitz and Wilson equation {Kobs = Kinact. [I]/(Ki + [I])}.
Target sequence in this assay (P23526 whole entry): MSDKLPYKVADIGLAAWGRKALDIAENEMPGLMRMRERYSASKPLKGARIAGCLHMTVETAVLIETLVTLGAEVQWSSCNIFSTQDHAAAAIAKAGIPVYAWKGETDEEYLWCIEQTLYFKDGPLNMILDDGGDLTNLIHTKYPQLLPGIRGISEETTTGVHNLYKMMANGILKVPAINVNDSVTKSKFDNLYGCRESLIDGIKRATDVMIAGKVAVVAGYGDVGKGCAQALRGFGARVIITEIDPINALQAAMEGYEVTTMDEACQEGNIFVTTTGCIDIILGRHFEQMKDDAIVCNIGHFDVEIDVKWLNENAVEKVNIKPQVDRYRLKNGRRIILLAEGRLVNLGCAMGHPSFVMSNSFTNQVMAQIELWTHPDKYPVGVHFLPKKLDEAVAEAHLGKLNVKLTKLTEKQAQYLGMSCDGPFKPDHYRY
In assay [5] the target is T1, Adenosylhomocysteinase. Nature of the assay: Inactivation constant for S-adenosyl-homocysteine hydrolase, was determined using Kitz and Wilson equation {Kobs = Kinact. [I]/(Ki + [I])}.
Target sequence in this assay (P23526 2-432 limits assumed): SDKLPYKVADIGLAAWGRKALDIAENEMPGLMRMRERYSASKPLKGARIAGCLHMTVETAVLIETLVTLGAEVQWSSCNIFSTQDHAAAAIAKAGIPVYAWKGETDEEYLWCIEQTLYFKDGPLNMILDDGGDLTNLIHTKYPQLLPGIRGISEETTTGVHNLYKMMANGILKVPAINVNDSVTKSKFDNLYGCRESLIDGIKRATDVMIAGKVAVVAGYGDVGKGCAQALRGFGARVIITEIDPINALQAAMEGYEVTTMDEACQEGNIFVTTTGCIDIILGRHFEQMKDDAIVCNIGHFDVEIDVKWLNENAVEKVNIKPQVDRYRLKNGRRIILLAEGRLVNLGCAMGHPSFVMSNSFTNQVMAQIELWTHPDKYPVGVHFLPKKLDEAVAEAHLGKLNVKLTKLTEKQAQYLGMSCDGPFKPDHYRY
Assay [6] has as its target T1, Adenosylhomocysteinase. Nature of the assay: Percent NAD+ content after incubation of S-adenosyl-homocysteine hydrolase (5.8 uM) with 100 uM of compound at 37 degree C for 20 min. Format: functional. An outline of the steps:
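Enzyme in 50 mM potassium phosphate pH 7.2 with 1 mM EDTA. After the inhibitor step, cofactors were released with 5 N HClO4. NAD+ was quantified by C18 RP-HPLC at 258 nm, using a 2–98% acetonitrile gradient over 25 min against 25 mM phosphate pH 3.2 containing 10 mM heptane sulfonic acid.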
Target sequence in this assay (P23526 2-432 limits assumed): as above

The target of assay [7] is T1, Adenosylhomocysteinase. Nature of the assay: Percent S-adenosyl-homocysteine hydrolase (210 nM) activity remaining after incubating with 100 uM at 37 degree C for 20 minutes. The method in brief: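 Human enzyme preincubated with compound in 50 mM potassium phosphate pH 7.2, 1 mM EDTA. Residual activity measured in the synthetic direction: 1 mM Ado plus 1 mM Hcy, 37 °C, 1 min, stopped with HClO4. AdoHcy quantified by RP-HPLC at 258 nm. Duplicate determinations averaged.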
Target sequence in this assay (P23526 2-432 limits assumed): as above

Assay [8] deals with Vero. In words: Antiviral activity (cytotoxicity) was evaluated in vero cell cultures. Format: functional, Chlorocebus sabaeus.
The nature of assay [9]: Minimum cytotoxic concentration against respiratory syncytial virus in HeLa cell cultures, was determined. Format: functional.
The subject of assay [10] is Vaccinia virus. In words: Activity against vaccinia virus, was determined; No activity. The settings on record: Orthopoxvirus vaccinia. It is filed as functional, organism-based.
In assay [11] the test system is Vesicular stomatitis virus. In words: Activity against vesicular stomatitis virus, was determined; No activity. It is filed as functional, organism-based.
Assay [12] in a line: Minimum cytotoxic concentration against vesicular stomatitis virus in HeLa cell cultures, was determined. It is filed as functional.
Another assay concerns Human alphaherpesvirus 3. Nature of the assay: 50 % effective concentration against Varicella-Zoster virus (VZV) was determined. It is filed as functional, organism-based. An outline of the steps:
as §1

Assay [13] concerns Vero. In words: Antiviral activity was evaluated in vero cell cultures. Format: functional. Conditions: Chlorocebus sabaeus.
For a further assay, the system named is Coxsackievirus B4. In words: Minimum cytotoxic concentration against Coxsackie B4 virus in HeLa cell cultures. Format: functional.
For assay [14], the system named is Human alphaherpesvirus 2. Nature of the assay: Activity against herpes simplex virus 2 (HSV-2) […], was determined; No activity. It is filed as functional, organism-based.
Assay [15] deals with Vero. Nature of the assay: Activity was evaluated in vero cell cultures; Cytotoxic. Format: functional, cell-based. Conditions: Chlorocebus sabaeus.
Assay [16] has as its system Respiratory syncytial virus. In words: Minimum cytotoxic concentration against respiratory syncytial virus in HeLa cell cultures. Format: functional.
Assay [17] has as its system Vaccinia virus. Nature of the assay: Minimum cytotoxic concentration against vaccinia virus, was determined. It is filed as functional, organism-based. Conditions: Orthopoxvirus vaccinia.
Assay [18] has as its system Vesicular stomatitis virus. Nature of the assay: Minimum cytotoxic concentration against vesicular stomatitis virus in HeLa cell cultures. It is filed as functional.
Assay [19] has as its system HEL. In words: Minimum cytotoxic concentration determined in embryonic lung (HEL) cells against human CMV, strains AD-169 and Davis and VZV, strains YS, OKA, 07/1, and YS/R. It is filed as functional. The method in brief:
as §1

Assay [20] concerns the target T1, Adenosylhomocysteinase. In words: Inactivation constant for aS-adenosylhomocysteine hydrolase, was determined using Kitz and Wilson equation {Kobs = Kinact. [I]/(Ki + [I])}.
Target sequence in this assay (P23526 2-432 limits assumed): as above
For assay [21], the system named is HEL. Nature of the assay: Minimum cytotoxic concentration determined in embryonic lung (HEL) cells. Format: functional, Homo sapiens. An outline of the steps:
as §1

The target of assay [22] is T1, Adenosylhomocysteinase. Nature of the assay: Percent NAD+ content after incubation of AS-adenosylhomocysteine hydrolase (5.8 uM) with 100 uM of compound at 37 degree C for 20 min. Format: functional. The method in brief:
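Human AdoHcy hydrolase at 5.8 μM was preincubated with 100 μM inhibitor in 50 mM potassium phosphate, pH 7.2, with 1 mM EDTA, at 37 °C for 20 min. Cofactors were released with HClO4. NAD+ was quantified by C18 RP-HPLC (25 mM phosphate pH 3.2 with heptane sulfonic acid; acetonitrile gradient) with detection at 258 nm. Values are % NAD+ remaining.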
Target sequence in this assay (P23526 2-432 limits assumed): as above

The test system of assay [23] is HEL. Nature of the assay: 50 % cytotoxic concentration for human embryonic lung (HEL) cells. It is filed as functional. The method in brief:
as §1

Calls of active or inactive are those of the source. No cut-off for these calls is given here. Where only a bound is given, the exact number is not on record here.

With `CCOC(=O)/C=C\C=C\[C@H]1OC(n2cnc3c(N)ncnc32)[C@H](O)[C@@H]1O` (some centres undefined), a half-maximal response in the assay on Human betaherpesvirus 5 (EC50) required 18 µM. For the same molecule, the MCC50 (in assay [1]; in the assay with Vero [8]; in assay [9]; in assay [12]) was more than 200 µM throughout. This molecule also gave an MEC50 in the assay with E6SM of more than 40 µM. For the same molecule, in assay [2], the CC50 came to 160 µM. In the assay on Human alphaherpesvirus 1, the “antiviral activity against HSV-1” value was “inactive”. Also, the “Antiviral activity against HSV-2” value with Human alphaherpesvirus 2 [3] was “inactive”. For the same molecule, the Ki at Adenosylhomocysteinase [4] is 13.7 µM. Moreover, the K inact at Adenosylhomocysteinase [5] amounted to 0.59 min⁻¹. On Adenosylhomocysteinase [6], this molecule gave an NAD+ content of 36.2%. Besides, the Activity on Adenosylhomocysteinase [7] came out at 1.8%. The antiviral activity entry (with Vaccinia virus [10]; in assay [11]) was “inactive” in each case.
On to `CCOC(=O)/C=C\C=C\[C@H]1OC(n2ccc(=O)[nH]c2=O)[C@H](O)[C@@H]1O` (some centres undefined), for which the MCC50 in assay [1], in assay [9] and in assay [12] was more than 200 µM throughout. Moreover, the minimal effective concentration in the assay with E6SM was more than 40 µM. The CC50 in assay [2] turned out to be 40 µM. Moreover, in the assay on Human alphaherpesvirus 1, the “antiviral activity against HSV-1” value is “inactive”. Moreover, the “Antiviral activity against HSV-2” value in the assay on Human alphaherpesvirus 2 [3] was “inactive”. Also, the EC50 in the assay on Human alphaherpesvirus 3 is 10 µM. The molecule also gave an MCC in the assay on Vero [13] of more than 200 µM. The antiviral activity result (in the assay on Vaccinia virus [10]; in assay [11]) was “inactive” each time.
As to `CCOC(=O)/C=C/C=C/[C@H]1OC(n2ccc(=O)[nH]c2=O)[C@H](O)[C@@H]1O` (some centres undefined), the MCC50 in assay [1], in assay [9] and in [12] was more than 200 µM throughout. Moreover, the minimal effective concentration in the assay on E6SM is more than 40 µM. Besides, the half-maximal cytotoxic concentration (CC50) in assay [2] was more than 370 µM. Moreover, the “antiviral activity against HSV-1” value with Human alphaherpesvirus 1 is “inactive”. Also, in the assay with Human alphaherpesvirus 2 [3], the “Antiviral activity against HSV-2” value is “inactive”. In the assay with Vero [13], this molecule registered an MCC of more than 200 µM. Further, the antiviral activity entry (in the assay on Vaccinia virus [10]; in assay [11]) was “inactive” throughout.
For the molecule `O=c1ccn(C2O[C@H](/C=C/C=C(Br)Br)[C@@H](O)[C@H]2O)c(=O)[nH]1` (some centres undefined), the MCC50 result (in the assay on Coxsackievirus B4; in [16]; in assay [18]) was “>=200 uM” throughout. Also, the MEC50 in the assay on E6SM was more than 40 µM. Besides, the CC50 in assay [2] is 300 µM. For the same molecule, the “antiviral activity against HSV-1” value with Human alphaherpesvirus 1 was “inactive”. For the same molecule, the MCC50 result in the assay with Human alphaherpesvirus 2 [14] and in the assay on Vaccinia virus [17] was “inactive” each time. Further, in the assay with Vero [15], the Activity result is “Toxic”.
For `CCOC(=O)/C=C/C=C/[C@H]1OC(n2cnc3c(N)ncnc32)[C@H](O)[C@@H]1O` (some centres undefined), the MCC50 in assay [1] was more than 200 µM; with HEL [19], more than 120 µM; in the assay on Vero [8], more than 200 µM; in assay [9], more than 200 µM; in assay [12] it was more than 200 µM. This molecule displayed an MEC50 in the assay on E6SM of more than 40 µM. This molecule came in with a CC50 in [2] of 175 µM. Besides, the “antiviral activity against HSV-1” value in the assay on Human alphaherpesvirus 1 is “inactive”. Also, the “Antiviral activity against HSV-2” value in the assay on Human alphaherpesvirus 2 [3] is “inactive”. Moreover, the Ki at Adenosylhomocysteinase [4] was 10 µM. Moreover, on Adenosylhomocysteinase [20], the K inact came to 0.7 min⁻¹. On Adenosylhomocysteinase [6], this molecule displayed an NAD+ content of 25.9%. At Adenosylhomocysteinase [7], this molecule came in with an Activity of 3.6%. In addition, the antiviral activity entry (in the assay on Vaccinia virus [10]; in assay [11]) was “inactive” each time.
Take `Nc1ncnc2c1ncn2C1O[C@H](/C=C/C=C(Br)Br)[C@@H](O)[C@H]1O` (some centres undefined): the MCC50 in [1] was more than 35 µM; in the assay on HEL [21], 45 µM; in the assay on Vero [8], more than 35000 µM; in assay [9] it was more than 35 µM; in assay [12], more than 35 µM. Also, in the assay with E6SM, the MEC50 came to 6.7 µM. For the same molecule, the CC50 in assay [2] stood at 11 µM; in the assay on HEL [23], 54 µM. In addition, the “antiviral activity against HSV-1” value in the assay with Human alphaherpesvirus 1 was “inactive”. In addition, in the assay with Human alphaherpesvirus 2 [3], the “Antiviral activity against HSV-2” value was “inactive”. Besides, the NAD+ content on Adenosylhomocysteinase [22] is 93.1%. At Adenosylhomocysteinase [7], this molecule displayed an Activity of 48%. Further, the antiviral activity result (in the assay with Vaccinia virus [10]; in [11]) was “inactive” in each case.
